# Bioassay records as filed in PubChem BioAssay.
# A selection: hits, their analogues and other compounds. The true share with any hit is near 2.5%.
# TDP2 inh = human TDP2 enzyme inhibitors, primary screen, biochemical, epi absorbance, recombinant enzyme. inhibition, % at 12.8 µM. hit rate 0.34% among 370,000. AID 720702, 2013. T5PNP hydrolysis, p-nitrophenol absorbance 415 nm;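 active = inhibition above the mean of all tested compounds plus 3 SD, set per campaign, cut at about 25% in these data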;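 note: 0% = DMSO with enzyme and 100% = buffer with substrate but no TDP2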
#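 System – recombinant human TDP2 · Quantity – TDP2 enzyme at 120 nM final · Doses – single concentration, 12.8 µM nominal, with 1% DMSO · Incubation – 2 h at 37 °C · Measured by – epi absorbance of p-nitrophenol freed from T5PNP by hydrolysis · Read-out – % inhibition relative to enzyme-containing and enzyme-free wells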
# PRMT1 FP inh = PRMT1 methyltransferase inhibitors, primary screen, biochemical, fluorescence polarization; Protein arginine N-methyltransferase 1 (Homo sapiens), Q99873; recombinant PRMT1, activity-based probe fluorescence polarization; inhibition, % at 2.79 µM; hit rate 1.3% among 370,000; AID 652257, 2013;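 active = inhibition above about 21% made by adding two undisclosed values, limit read from the data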
# E coli Lon inh = inhibitors of E. coli Lon protease, primary screen, biochemical, fluorescence polarization; P0A9M0; purified E. coli Lon protease; inhibition, % at 7.94 µM; hit rate 0.42% among 360,000; in the data active = inhibition above about 13%, passing the limit was not always enough;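 note: 0% = enzyme with probe and DMSO and 100% = no enzyme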
# Target sequence (P0A9M0 whole entry, looked up): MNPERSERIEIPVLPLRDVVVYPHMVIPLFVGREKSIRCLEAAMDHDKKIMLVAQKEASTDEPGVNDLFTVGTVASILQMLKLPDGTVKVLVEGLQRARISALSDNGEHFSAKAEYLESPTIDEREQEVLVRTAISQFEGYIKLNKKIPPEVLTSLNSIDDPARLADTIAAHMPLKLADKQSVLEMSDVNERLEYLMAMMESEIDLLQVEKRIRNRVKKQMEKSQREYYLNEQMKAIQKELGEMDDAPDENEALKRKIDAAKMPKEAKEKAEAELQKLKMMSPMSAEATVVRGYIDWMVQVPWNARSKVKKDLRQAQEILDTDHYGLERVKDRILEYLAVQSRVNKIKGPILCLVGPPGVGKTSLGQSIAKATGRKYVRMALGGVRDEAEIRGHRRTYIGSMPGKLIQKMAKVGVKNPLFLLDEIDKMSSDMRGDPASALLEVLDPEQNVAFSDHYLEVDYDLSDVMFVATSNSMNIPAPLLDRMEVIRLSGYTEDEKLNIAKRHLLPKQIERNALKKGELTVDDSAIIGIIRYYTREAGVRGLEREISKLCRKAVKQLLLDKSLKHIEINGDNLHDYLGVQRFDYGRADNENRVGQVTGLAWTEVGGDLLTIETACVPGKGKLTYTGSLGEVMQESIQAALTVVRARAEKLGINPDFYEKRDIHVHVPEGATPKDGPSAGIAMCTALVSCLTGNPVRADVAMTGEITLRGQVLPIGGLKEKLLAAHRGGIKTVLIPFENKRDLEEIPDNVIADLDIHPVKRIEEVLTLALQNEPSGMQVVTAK
# PAD4 inh = human PAD4 inhibitors, primary screen, biochemical, fluorescence polarization, 1536-well format; recombinant PAD4, RCA probe fluorescence polarization; inhibition, % at 6.36 µM; hit rate 0.41% among 330,000;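 active = percent inhibition above a cutoff equal to the mean of all tested compounds plus 3 SD, cut at about 15% in these data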;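 note: 0% = PAD4 with RCA probe and DMSO and 100% = probe without PAD4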
# GSTO1 inh = inhibitors of recombinant GSTO1, primary screen, counter-screen for RBBP9 inhibitor project, biochemical, fluorescence polarization. hit rate 1.1% among 300,000. Glutathione S-transferase omega-1 (Homo sapiens), P78417. inhibition, % at 5.96 µM. activity-based probe fluorescence polarization;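 active = inhibition above the campaign mean inhibition plus 3 SD, cut at about 35% in these data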;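 note: 0% = GSTO1-1 with DMSO and 100% = wells lacking GSTO1-1 enzyme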
# PRMT1 inh conf = PRMT1 methyltransferase inhibitors, confirmation, biochemical, fluorescence polarization, triplicate | shares compounds with PRMT1 FP inh | recombinant His-PRMT1, activity-based probe fluorescence polarization | inhibition, % at 2.79 µM | hit rate 42% among 3,300 | AID 687036, 2013;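 active = mean inhibition across replicates above the hit cutoff derived for the earlier primary screen, cut at about 22% in these data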
# Numbers without * were called inactive; . = not tested or not shown.
SMILES,TDP2 inh,PRMT1 FP inh,E coli Lon inh,PAD4 inh,GSTO1 inh,PRMT1 inh conf
S=c1[nH]nc(Nc2cccc3ccccc23)s1,-11.5,54.7*,-5.9,-2.4,-2.0,42.4*
COc1cc2c(cc1OC)C(c1ccc(N(C)C)cc1)NCC2 (centres undefined),5.5,-0.5,13.2,5.2,-0.3,.
Cc1c(Nc2cc(Cl)c3nonc3c2[N+](=O)[O-])c(=O)n(-c2ccccc2)n1C,-3.4,58.5*,-0.8,.,.,58.2*
O=C(NCc1ccco1)c1cc2cc(Br)ccc2o1,-9.8,31.0*,-9.7,-3.5,6.5,24.7*
CCOC(=O)C1=C(O)/C(=C/c2ccc(CNC(=O)C(=O)Nc3ccc(C)cc3)o2)N=C1C,-15.5,48.1*,-13.7,-10.4,13.9,0.1
COc1cc2cc3c(N)c(C(=O)Nc4sc(C)c(C)c4C#N)sc3nc2cc1OC,-9.2,27.0*,-87.2,-19.9,18.8,2.0
O=c1c2ccccc2sn1-c1cc(S(=O)(=O)N2CCOCC2)ccc1N1CCCC1,-9.1,87.8*,7.1,-0.1,-9.9,79.6*
CCN(CC)c1ccc(NC(=O)c2cccc(C)c2)cc1S(=O)(=O)Nc1ccccc1OC,-5.4,33.6*,-1.6,-2.8,-1.6,4.5
Cc1ccccc1Nc1nc(N)nc(COC(=O)c2ccco2)n1,-9.3,-1.7,6.2,0.5,.,.
Cc1cc2c(s1)c1cnn(Cc3c(Cl)ccc(C)c3F)c(=O)c1n2C,5.7,-1.4,.,.,.,.
CC(=O)N1c2ccc(S(=O)(=O)NCCC(=O)Nc3ccc(C)c(Cl)c3)cc2CC1C (centres undefined),-10.7,4.4,-4.0,-2.3,6.6,.
Cc1ccnc(N=O)c1,5.8,44.5*,-2.4,-5.5,.,54.6*
O=C1C(=Cc2ccco2)CCC1=Cc1ccco1,11.0,53.4*,7.8,.,.,50.1*
Cc1ccc(NS(=O)(=O)c2cccc(C(=O)NC3CCN(Cc4ccccc4)CC3)c2)cc1,-6.4,-2.5,-3.3,.,.,.
CN1\C(=C/C=C/C=C/C=[N+](C)C)C(C)(C)c2ccccc21,5.2,32.9*,-129.9,.,.,43.2*
CC1=CC(=O)C(Sc2ccc(C)cc2)=CC1=O,-13.6,87.7*,8.2,.,.,95.0*
Cc1ccc(SC(CC(=O)c2ccc(C)cc2)C(=O)O)cc1 (centres undefined),7.5,59.3*,-0.3,-1.3,-5.1,68.9*
O=C1c2sc3nc4ccccc4n3c2C(=O)N1c1ccccc1Cl,4.7,-0.5,1.7,2.9,2.4,.
O=C(NN=C/C=C/c1ccco1)c1cc(-c2ccc(Cl)cc2)n[nH]1,-1.5,14.6,.,.,.,.
C=CCNC(=O)c1ccc(Cl)cc1Cl,1.4,-0.3,-2.7,-0.5,-2.1,.
CCCC(=O)OC12CCCN(C1)/C(=C/c1cccc(N(C)C)c1)C2 (centres undefined),1.8,1.6,.,.,.,.
CCOC(=O)CSc1nc2ccccc2n2c(C)nnc12,-5.0,1.5,-17.0,-0.1,-8.7,.
CCc1nc(SCC(=O)Nc2nnc(CC(C)C)s2)n[nH]1,5.8,-0.8,-7.2,-2.2,5.8,.
CCN(CC(=O)Nc1ccc(NC(C)=O)cc1)C(=O)c1ccc(N2CCC(C)CC2)c([N+](=O)[O-])c1,7.0,-8.0,11.0,1.2,.,.
Cc1ccc(O)c(C(=O)c2cc(C#N)c(=O)n(-c3nccs3)c2)c1,-8.0,39.4*,-211.1,-11.0,9.4,31.4*
SMILES,TDP2 inh,PRMT1 FP inh,E coli Lon inh,PAD4 inh,GSTO1 inh,PRMT1 inh conf
NNc1nc2ccc(F)cc2s1,-2.1,2.0,4.1,0.7,0.7,.
Cc1ccc(-n2sc3cc(F)ccc3c2=O)c(C)c1,9.3,91.9*,13.8,.,.,81.2*
COc1ccc(CCN(C)C2CC(=O)N(c3ccccc3)C2=O)cc1OC (centres undefined),5.5,45.6*,4.0,1.5,7.5,2.0
CCOC(=O)CSC1=C(C#N)C(=O)NC(c2ccc(OC)cc2)S1 (centres undefined),-18.6,35.0*,-13.9,-2.5,5.9,6.7
O=[N+]([O-])c1c(Nc2cccc(O)c2)cc(Cl)c2nonc12,-8.5,60.2*,6.2,3.2,4.8,57.8*
O=C(O)c1ccc(Nc2cc(Cl)c3nonc3c2[N+](=O)[O-])cc1,-8.6,62.7*,6.6,-1.1,-41.1,31.7*
CC1CCN(c2ccc(C(=O)O)cc2NS(=O)(=O)c2ccc(C(C)(C)C)cc2)CC1,-2.1,1.2,.,.,.,.
COC(=O)CN(C#N)c1nc(NCc2ccccc2)nc(OC)n1,-9.3,63.9*,2.4,.,.,-2.6
Cc1nc(COC(=O)c2ccc(CO)cc2)cs1,-0.7,-2.8,-8.6,2.5,0.5,.
FC(F)(F)c1ccccc1/C=N/Nc1ccccn1,1.4,-3.0,-3.6,-3.5,0.5,.
Cc1[nH]c(SCC(=O)Nc2cc(S(C)(=O)=O)ccc2Cl)nc1Cc1ccccc1,-5.0,26.4*,-9.1,1.6,.,8.9
CCN(CC)C(=O)CC[C@H]1CC[C@]2(CCCN(CC3CC3)C2)O1,4.6,1.8,.,.,.,.
C=CCN1C(=O)[C@@H](CC(=O)NCCCN2CCCC2=O)[C@]2(C(=O)OC)CCCCC=C12,-3.6,-3.7,.,.,.,.
O=C1c2ccccc2C(=O)c2c(NCCCN(CCO)CCO)cccc21,-14.6,2.2,6.0,.,.,.
C=CCN1C(=O)[C@H](CC(=O)NCC2CCCCC2)[C@@]2(C(=O)OCC)CCCC=C12,-10.1,-2.8,.,.,.,.
CC[n+]1c(/C=C2/C=C(C)CC(C)C2)sc2ccccc21 (centres undefined),7.8,27.6*,-13.0,-7.8,-3.2,13.0
